ChEMBL document CHEMBL4052661, “Structure Based Design of N-(3-((1H-Pyrazolo[3,4-b]pyridin-5-yl)ethynyl)benzenesulfonamides as Selective Leucine-Zipper and Sterile-α Motif Kinase (ZAK) Inhibitors” (J Med Chem, 2017)

How the values were obtained:
[1] = biological target: Serine/threonine-protein kinase B-raf (Homo sapiens, UniProt P15056); experiment: Inhibition of wild type GST-tagged recombinant human full-length B-RAF expressed in baculovirus expression system using Ser/Thr3 as substrate after 1 hr by FRET-based Z'-Lyte assay
Serine/threonine-protein kinase B-raf (Homo sapiens, UniProt P15056), sequence (P15056 whole entry): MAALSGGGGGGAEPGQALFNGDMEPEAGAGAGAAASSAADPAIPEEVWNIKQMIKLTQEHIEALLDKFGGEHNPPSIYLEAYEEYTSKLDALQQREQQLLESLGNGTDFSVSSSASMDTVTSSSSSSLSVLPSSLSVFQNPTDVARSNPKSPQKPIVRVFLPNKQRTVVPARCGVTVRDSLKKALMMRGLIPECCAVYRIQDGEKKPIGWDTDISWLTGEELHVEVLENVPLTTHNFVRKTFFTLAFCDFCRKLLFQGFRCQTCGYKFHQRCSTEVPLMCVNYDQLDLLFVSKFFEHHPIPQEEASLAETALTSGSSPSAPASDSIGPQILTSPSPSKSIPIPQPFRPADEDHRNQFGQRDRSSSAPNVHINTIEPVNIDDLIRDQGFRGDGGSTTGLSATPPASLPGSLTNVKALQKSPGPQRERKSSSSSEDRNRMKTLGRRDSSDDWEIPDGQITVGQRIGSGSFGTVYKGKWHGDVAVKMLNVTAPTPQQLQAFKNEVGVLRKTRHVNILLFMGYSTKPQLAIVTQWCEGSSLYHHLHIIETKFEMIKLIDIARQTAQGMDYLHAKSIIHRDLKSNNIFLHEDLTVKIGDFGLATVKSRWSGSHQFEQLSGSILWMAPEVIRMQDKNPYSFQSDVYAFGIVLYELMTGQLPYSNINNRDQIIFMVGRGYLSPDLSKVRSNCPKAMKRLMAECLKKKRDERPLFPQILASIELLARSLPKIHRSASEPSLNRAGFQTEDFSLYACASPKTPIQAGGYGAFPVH
How it was run: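 Z'-Lyte FRET assay with Ser/Thr3 peptide in kinase buffer; the final reaction held 0.002 ng B-Raf for wild type. Incubated 1 h at room temperature, then 1 h development to cleave nonphosphorylated peptide, then stop reagent. Means of 3 independent experiments.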

[2] = biological target: Mitogen-activated protein kinase kinase kinase 20 (Homo sapiens, UniProt Q9NYL2); experiment: Inhibition of N-terminal GST-tagged recombinant human full-length ZAK expressed in baculovirus infected Sf9 insect cells using MBP as substrate after 30 mins by ADP-Glo assay
Mitogen-activated protein kinase kinase kinase 20, sequence (Q9NYL2 whole entry): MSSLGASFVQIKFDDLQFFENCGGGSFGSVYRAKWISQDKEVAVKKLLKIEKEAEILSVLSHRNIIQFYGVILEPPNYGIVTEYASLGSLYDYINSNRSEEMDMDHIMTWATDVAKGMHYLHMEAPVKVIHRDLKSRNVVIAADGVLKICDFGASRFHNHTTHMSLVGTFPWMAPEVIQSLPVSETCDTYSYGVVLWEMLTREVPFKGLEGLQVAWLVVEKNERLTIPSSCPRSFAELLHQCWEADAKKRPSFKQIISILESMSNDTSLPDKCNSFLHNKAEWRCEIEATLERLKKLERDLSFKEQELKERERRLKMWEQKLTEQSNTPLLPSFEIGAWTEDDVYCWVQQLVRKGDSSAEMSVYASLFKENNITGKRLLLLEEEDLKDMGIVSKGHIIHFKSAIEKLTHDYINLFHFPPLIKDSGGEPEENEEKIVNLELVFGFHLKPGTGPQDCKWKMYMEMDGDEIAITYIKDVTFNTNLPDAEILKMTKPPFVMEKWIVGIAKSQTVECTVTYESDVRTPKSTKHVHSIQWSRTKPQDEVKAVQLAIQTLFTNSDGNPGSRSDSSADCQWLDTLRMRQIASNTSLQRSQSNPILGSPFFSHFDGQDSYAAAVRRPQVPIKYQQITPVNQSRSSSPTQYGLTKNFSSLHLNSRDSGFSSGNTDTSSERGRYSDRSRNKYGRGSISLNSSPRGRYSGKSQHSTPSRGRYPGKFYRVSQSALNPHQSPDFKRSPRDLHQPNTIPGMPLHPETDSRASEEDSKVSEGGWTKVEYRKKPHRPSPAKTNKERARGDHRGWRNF
How it was run: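 ZAK activity by ADP-Glo luminescence with MBP as substrate, ATP and serially diluted compound. Reaction started by adding ATP and run 30 min at room temperature. ADP-Glo reagent was added to stop it (40 min), then detection reagent for 30 min before reading luminescence. Curves fitted; each experiment repeated at least 3 times.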

[3] = biological target: Serine/threonine-protein kinase B-raf (Homo sapiens, UniProt P15056, V600E); experiment: Inhibition of recombinant human B-RAF V600E mutant using Ser/Thr3 as substrate after 1 hr by FRET-based Z'-Lyte assay
Serine/threonine-protein kinase B-raf (Homo sapiens, UniProt P15056, V600E), sequence (P15056 2-766 V600E limits assumed): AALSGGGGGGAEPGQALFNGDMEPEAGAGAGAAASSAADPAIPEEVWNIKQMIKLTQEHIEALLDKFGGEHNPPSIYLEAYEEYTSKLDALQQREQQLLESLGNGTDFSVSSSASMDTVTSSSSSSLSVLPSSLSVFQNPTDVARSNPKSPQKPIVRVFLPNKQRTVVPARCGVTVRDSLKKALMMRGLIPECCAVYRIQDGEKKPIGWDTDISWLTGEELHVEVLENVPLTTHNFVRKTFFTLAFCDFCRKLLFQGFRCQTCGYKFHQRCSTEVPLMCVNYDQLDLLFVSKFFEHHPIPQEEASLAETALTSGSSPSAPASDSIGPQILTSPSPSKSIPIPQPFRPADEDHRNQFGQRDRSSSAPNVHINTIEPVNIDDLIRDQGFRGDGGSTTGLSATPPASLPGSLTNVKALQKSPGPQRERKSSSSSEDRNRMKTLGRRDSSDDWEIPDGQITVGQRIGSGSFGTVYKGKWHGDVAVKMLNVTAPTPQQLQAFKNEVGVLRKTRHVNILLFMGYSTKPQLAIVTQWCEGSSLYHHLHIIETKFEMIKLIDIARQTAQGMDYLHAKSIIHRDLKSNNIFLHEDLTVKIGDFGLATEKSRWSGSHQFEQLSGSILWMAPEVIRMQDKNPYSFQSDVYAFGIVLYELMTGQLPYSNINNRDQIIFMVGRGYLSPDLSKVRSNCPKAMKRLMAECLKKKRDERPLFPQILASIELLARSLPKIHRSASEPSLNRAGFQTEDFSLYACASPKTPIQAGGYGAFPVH

Compound | IC50 [1] [nM] | IC50 [2] [nM] | IC50 [3] [nM]
O=S(=O)(Nc1ccc(F)c(C#Cc2cnc3[nH]nc(OC4CCCC4)c3c2)c1F)c1cccc(Cl)c1 | > 10000 | 144 | > 10000
COc1n[nH]c2ncc(C#Cc3c(F)ccc(NS(=O)(=O)c4ccccc4Cl)c3F)cc12 | > 1000 | 5.1 | > 1000
